We go through 27 compounds from ChEMBL document CHEMBL4152275, “Discovery of novel small molecule TLR4 inhibitors as potent anti-inflammatory agents” (Eur J Med Chem, 2018).

The structures appear in SMILES notation. pIC50: −log10 of the molar value.

For data set [1], the target named is T1, Toll-like receptor 4 (Homo sapiens, UniProt O00206). As to the kind of experiment: Antagonist activity at human TLR4 expressed in HEK blue cells coexpressing MD-2/CD14 assessed as inhibition of LPS-induced NF-kappaB activation-mediated SEAP production after 24 hrs. The settings on record: for pIC50: read-out: IC50. Format: cell-based. A digest of the protocol:
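HEK293 cells stably carrying human TLR4, MD-2, CD14 and an NF-κB-inducible SEAP reporter were seeded at 4×10^4/well, grown 24 h, then switched to unsupplemented DMEM. Cells were treated with 20 ng/mL LPS plus compound (1.56–100 µM; from 10 mM DMSO stocks) for 24 h. Supernatant SEAP was read with QUANTI-Blue at OD620 after 15–30 min at 37°C. Two independent experiments in triplicate.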

Data set [2] deals with HCN2 channel. As to the kind of experiment: Inhibition of HCN2 (unknown origin) expressed in COS7 cells assessed as amplitude of inward current (I/I0 ratio) at 10 uM at -40 mV holding potential by pach clamp electrophysiology assay. Conditions: Homo sapiens; call rule not given here.
Data set [3] deals with HCN4 channel. As to the kind of experiment: Inhibition of HCN4 (unknown origin) expressed in COS7 cells assessed as amplitude of inward current (I/I0 ratio) at 10 uM at -40 mV holding potential by pach clamp electrophysiology assay. Conditions: Homo sapiens.
In data set [4] the target is T2, Toll-like receptor 4 (Mus musculus) (UniProt Q9QUK6).
T2 sequence (whole entry): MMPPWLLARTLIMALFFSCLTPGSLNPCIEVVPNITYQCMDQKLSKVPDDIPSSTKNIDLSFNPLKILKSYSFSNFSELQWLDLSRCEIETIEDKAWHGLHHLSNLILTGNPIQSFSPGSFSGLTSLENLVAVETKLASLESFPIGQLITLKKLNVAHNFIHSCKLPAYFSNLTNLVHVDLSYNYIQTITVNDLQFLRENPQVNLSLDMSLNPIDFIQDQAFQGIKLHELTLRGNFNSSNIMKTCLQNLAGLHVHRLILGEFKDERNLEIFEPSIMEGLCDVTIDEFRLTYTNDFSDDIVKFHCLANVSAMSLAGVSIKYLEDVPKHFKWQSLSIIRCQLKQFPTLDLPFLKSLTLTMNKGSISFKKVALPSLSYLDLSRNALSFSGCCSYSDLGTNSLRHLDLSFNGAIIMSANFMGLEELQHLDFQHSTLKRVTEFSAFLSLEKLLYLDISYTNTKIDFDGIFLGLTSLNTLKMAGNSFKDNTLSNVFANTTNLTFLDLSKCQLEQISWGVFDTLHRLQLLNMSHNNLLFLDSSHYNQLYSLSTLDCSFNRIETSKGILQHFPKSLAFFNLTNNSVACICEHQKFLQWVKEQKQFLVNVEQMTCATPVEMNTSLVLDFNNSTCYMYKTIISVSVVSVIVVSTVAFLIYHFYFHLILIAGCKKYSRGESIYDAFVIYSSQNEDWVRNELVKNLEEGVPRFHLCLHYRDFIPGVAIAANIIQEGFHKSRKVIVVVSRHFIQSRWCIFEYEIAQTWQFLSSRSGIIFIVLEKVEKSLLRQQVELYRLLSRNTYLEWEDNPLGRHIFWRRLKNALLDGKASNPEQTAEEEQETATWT
As to the kind of experiment: Antagonist activity at TLR4 in mouse RAW264.7 cells assessed as inhibition of LPS-induced NO production after 24 hrs by Griess assay. The format is cell-based. In outline:
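RAW264.7 or BV-2 cells were seeded at 50,000/well in DMEM + 10% FBS with penicillin/streptomycin and pre-incubated 24 h at 37°C, 5% CO2. Medium was replaced with unsupplemented DMEM. Cells were treated with 40 ng/mL LPS plus graded compound for 24 h. Supernatant nitrite was read by Griess reaction (sulfanilic acid/phosphoric acid, then naphthylethylenediamine, 10 min each) against a nitrite standard.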
In general terms: Nitrite, measured by Griess reagent, commonly stands in for NO production.

Data set [5] has as its system HCN2 channel. As to the kind of experiment: Inhibition of HCN2 (unknown origin) expressed in COS7 cells assessed as Tdeact time at 10 uM at -40 mV holding potential measured at +50 mV by pach clamp electrophysiology assay (reference value: 66 +/- 4.2 milliseconds). The settings on record: Homo sapiens.
The test system of data set [6] is HCN2 channel. As to the kind of experiment: Inhibition of HCN2 (unknown origin) expressed in COS7 cells assessed as Tact time at 10 uM at -40 mV holding potential measured at -120 mV by pach clamp electrophysiology assay (reference value: 242.9 +/- 24 milliseconds). The settings on record: Homo sapiens.
Data set [7] can be described thus: Cytotoxicity against human HEK-Blue cells assessed as decrease in cell viability up to 100 uM after 24 hrs by CCK-8 assay. The format is cell-based. A digest of the protocol: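 HEK-Blue hTLR4 cells were incubated with 40 ng/mL LPS and compound (0–100 µM) for 24 h. Viability was measured by CCK-8 absorbance at 450 nm.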
Data set [8] has as its target T1, Toll-like receptor 4. As to the kind of experiment: Antagonist activity at TLR4 in human PBMC assessed as inhibition of LPS-induced TNFalpha production at 20 uM after 24 hrs by ELISA relative to control. The format is cell-based. In outline: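 Human PBMC at 1×10^6 cells/well in RPMI 1640 were given compound with or without 10 ng/mL LPS for 24 h at 37°C, 5% CO2. Supernatants were frozen at −80°C, then TNF-α was quantified by sandwich ELISA against a recombinant human standard. Each sample was run in triplicate; three independent experiments, mean ± SD.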
(An ELISA detects its analyte on a solid surface through an enzyme-linked reagent.)

Data set [9] concerns HCN2 channel. As to the kind of experiment: Inhibition of HCN2 (unknown origin) expressed in COS7 cells assessed as change in half activation potential at 10 uM at -40 mV holding potential by pach clamp electrophysiology assay. The settings on record: Homo sapiens.
For data set [10], the system named is HCN4 channel. As to the kind of experiment: Inhibition of HCN4 (unknown origin) expressed in COS7 cells assessed as change in half activation potential at 10 uM at -40 mV holding potential by pach clamp electrophysiology assay. The settings on record: Homo sapiens.
The target in data set [11] is T1, Toll-like receptor 4. As to the kind of experiment: Antagonist activity at human TLR4 expressed in HEK blue cell lysates assessed as inhibition of LPS-induced TLR4 protein expression after 24 hrs by Western blot method. A digest of the protocol:
(§1)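 HEK-Blue hTLR4 cells at 1×10^6/well were grown 24 h in DMEM + 10% FBS, then switched to unsupplemented DMEM. Cells were treated with 40 ng/mL LPS and compound (0–20 µM) for 24 h, then lysed on ice. Protein was measured by BCA, run on 10% SDS-PAGE and blotted to PVDF. Blots were probed with anti-TLR4 (overnight, 4°C) with ECL detection; GAPDH served as loading control.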
A general note: In western blotting, separated proteins are transferred to a membrane and probed.

Data set [12] deals with Toll-like receptor 4 (Mus musculus) (UniProt Q9QUK6). As to the kind of experiment: Antagonist activity at TLR4 in mouse BV2 cells assessed as inhibition of LPS-induced NO production after 24 hrs by Griess assay.
The test system of data set [13] is HCN4 channel. As to the kind of experiment: Inhibition of HCN4 (unknown origin) expressed in COS7 cells assessed as Tact time at 10 uM at -40 mV holding potential measured at -120 mV by pach clamp electrophysiology assay (reference value: 780.9 +/- 59.2 milliseconds). Conditions: Homo sapiens.
For data set [14], the system named is HCN4 channel. As to the kind of experiment: Inhibition of HCN4 (unknown origin) expressed in COS7 cells assessed as Tdeact time at 10 uM at -40 mV holding potential measured at +50 mV by pach clamp electrophysiology assay (reference value: 92.9 +/- 9.5 milliseconds). The settings on record: Homo sapiens.
Data set [15] concerns the target T1, Toll-like receptor 4. As to the kind of experiment: Antagonist activity at human TLR4 expressed in HEK blue cell lysates assessed as inhibition of LPS-induced TLR4 protein expression at 10 uM after 24 hrs by Western blot method relative to control. A digest of the protocol: as §1

T1 sequence (O00206 whole entry): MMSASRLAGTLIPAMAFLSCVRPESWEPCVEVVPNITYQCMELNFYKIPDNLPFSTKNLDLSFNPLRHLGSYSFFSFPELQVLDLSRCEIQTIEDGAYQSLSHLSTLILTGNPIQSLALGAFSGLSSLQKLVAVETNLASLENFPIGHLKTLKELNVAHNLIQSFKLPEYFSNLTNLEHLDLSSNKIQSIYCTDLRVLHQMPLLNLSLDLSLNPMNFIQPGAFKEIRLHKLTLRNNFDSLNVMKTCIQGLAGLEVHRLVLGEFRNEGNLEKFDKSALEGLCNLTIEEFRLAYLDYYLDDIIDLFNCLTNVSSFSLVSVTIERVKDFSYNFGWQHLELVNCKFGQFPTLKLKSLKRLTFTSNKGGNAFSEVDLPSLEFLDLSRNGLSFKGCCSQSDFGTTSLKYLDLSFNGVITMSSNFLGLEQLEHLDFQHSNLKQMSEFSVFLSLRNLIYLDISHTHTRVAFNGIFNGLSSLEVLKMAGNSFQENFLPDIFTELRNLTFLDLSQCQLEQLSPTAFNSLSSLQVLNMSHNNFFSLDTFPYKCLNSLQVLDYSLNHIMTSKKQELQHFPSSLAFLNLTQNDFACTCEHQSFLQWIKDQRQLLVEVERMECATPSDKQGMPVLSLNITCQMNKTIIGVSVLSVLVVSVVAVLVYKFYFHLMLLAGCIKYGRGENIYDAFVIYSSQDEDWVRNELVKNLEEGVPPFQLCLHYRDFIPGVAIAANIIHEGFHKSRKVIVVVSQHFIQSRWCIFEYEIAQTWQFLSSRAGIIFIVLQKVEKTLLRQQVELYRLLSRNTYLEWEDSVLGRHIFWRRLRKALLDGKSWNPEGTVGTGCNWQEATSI

Turning to `CCCc1ccc(OCCC(O)CN(C)Cc2c(C)nn(Cc3ccccc3Cl)c2C)cc1` (stereo not given), the pIC50 on Toll-like receptor 4 [1] was 4.61.

In the case of `Cc1nn(Cc2ccccc2Cl)c(C)c1CN(C)CC(O)CCOc1cccc2[nH]c3ccccc3c12` (stereo not given), at Toll-like receptor 4 [1], the pIC50 is 4.82.

Take `Cc1nn(Cc2ccccc2Cl)c(C)c1CN(C)CC(O)CCOc1ccc(C(C)(C)C)cc1` (stereo not given): at Toll-like receptor 4 [1], the pIC50 was 4.78.

For `OC(CNc1ccc(F)cc1)COc1cccc2[nH]c3ccccc3c12` (stereo not given), at Toll-like receptor 4 [1], the IC50 entry is reported as “Not Active”. The Ratio in the data set on HCN2 channel [2] stood at 1; in the data set with HCN4 channel [3], 0.82.

For the compound `Cc1ccc(OCCC(O)CN(C)Cc2c(C)nn(Cc3ccccc3Cl)c2C)cc1` (stereo not given), the pIC50 on Toll-like receptor 4 [1] is 4.29.

Take `COc1ccccc1OCCNCC(O)COc1cccc2[nH]c3ccccc3c12` (stereo not given) [CARVEDILOL]: the pIC50 at Toll-like receptor 4 [1] is 4.48.

As to `CCOc1ccc(OCCC(O)CN(C)Cc2c(C)nn(Cc3ccccc3Cl)c2C)cc1` (stereo not given), at Toll-like receptor 4 [1], the IC50 result is reported as “Not Active”.

In the case of `CCOc1ccc(OCCC(O)CN(C)Cc2c(C)nn(Cc3ccccc3C)c2C)cc1` (stereo not given), the pIC50 at Toll-like receptor 4 [1] was 4.26.

Consider `CCOc1ccc(OCCC(O)CN(C)Cc2c(C)nn(Cc3ccc(Cl)cc3)c2C)cc1` (stereo not given), for which the pIC50 at Toll-like receptor 4 [1] is 4.59.

As for `CCOc1ccc(OCCC(O)CNCCOc2ccccc2OC)cc1` (stereo not given), on Toll-like receptor 4 [1], the IC50 result is “Not Active”.

Consider `Cc1nn(Cc2ccccc2)c(C)c1CN(C)CC(O)COc1cccc2[nH]c3ccccc3c12` (stereo not given), for which the pIC50 at Toll-like receptor 4 [1] is 4.50.

Regarding `Cc1nn(Cc2ccccc2F)c(C)c1CN(C)CC(O)COc1cccc2[nH]c3ccccc3c12` (stereo not given), the negative-log IC50 (pIC50) at Toll-like receptor 4 [1] is 4.46.

As to `Cc1nn(Cc2ccccc2Cl)cc1CN(C)CC(O)COc1cccc2[nH]c3ccccc3c12` (stereo not given), the IC50 result on Toll-like receptor 4 [1] is on record as “Not Active”.

In the case of `O=C(c1ccccc1)c1cc(Cl)ccc1NCC(O)COc1cccc2[nH]c3ccccc3c12` (stereo not given), the pIC50 on Toll-like receptor 4 [1] was 4.68.

Take `CCOc1ccc(OCC(O)CNCCOc2ccccc2OC)cc1` (stereo not given): the IC50 result on Toll-like receptor 4 [1] is reported as “Not Active”.

For `Cc1nn(Cc2ccccc2Cl)c(C)c1CN(C)CC(O)CCOc1ccc(F)cc1` (stereo not given), the pIC50 at Toll-like receptor 4 [1] is 4.26.

Consider `COc1ccccc1OCCNCC(O)CCOc1cccc2[nH]c3ccccc3c12` (stereo not given), for which the pIC50 on Toll-like receptor 4 [1] was 4.49.

For the compound `CCc1ccc(OCCC(O)CN(C)Cc2c(C)nn(Cc3ccccc3Cl)c2C)cc1` (stereo not given), the pIC50 on Toll-like receptor 4 [1] is 4.58.

Take `OC(CNc1ccc(-c2ccccc2)cc1)COc1cccc2[nH]c3ccccc3c12` (stereo not given): on Toll-like receptor 4 [1], the pIC50 was 4.66.

Take `OC(CNc1ccc2ccccc2c1)COc1cccc2[nH]c3ccccc3c12` (stereo not given): the pIC50 on Toll-like receptor 4 [1] was 4.54.

With `O=C1c2ccccc2C(=O)c2cc(NCC(O)COc3cccc4[nH]c5ccccc5c34)ccc21` (stereo not given), the IC50 entry at Toll-like receptor 4 [1] is recorded as “Not Active”.

On to `Cc1nn(Cc2ccccc2Cl)c(C)c1CN(C)CC(O)COc1cccc2[nH]c3ccccc3c12` (stereo not given), for which, on Toll-like receptor 4 [1], the pIC50 was 4.90. Moreover, the inhibition result in data set [4] is “Dose-dependent effect”; at Toll-like receptor 4 [8] it was 80%; at Toll-like receptor 4 [11] it was “Dose-dependent effect”; in data set [12] it was “Dose-dependent effect”; on Toll-like receptor 4 [15], > 90%. The TIME in the data set on HCN2 channel [5] amounted to 1.47e-05 h; in the data set with HCN2 channel [6], 0.000248 h; in the data set on HCN4 channel [13], 0.000597 h; in the data set on HCN4 channel [14], 2.22e-05 h. The Activity entry in data set [7] is listed as “Non-Toxic”. In addition, the Ratio with HCN2 channel [2] worked out at 0.7; in the data set with HCN4 channel [3], 0.5. The V1/2 is -21.4 mV in the data set on HCN2 channel [9] and -28.8 mV in the data set with HCN4 channel [10].

On to `Cc1nn(Cc2ccc(Cl)cc2)c(C)c1CN(C)CC(O)COc1cccc2[nH]c3ccccc3c12` (stereo not given), for which the negative logarithm of the IC50 (pIC50) at Toll-like receptor 4 [1] is 4.87.

With `OC(CNc1ccc2c(c1)-c1ccccc1C2)COc1cccc2[nH]c3ccccc3c12` (stereo not given), the pIC50 on Toll-like receptor 4 [1] is 4.91.

In the case of `C/N=C/c1cn(CC(O)COc2cccc3[nH]c4ccccc4c23)cn1` (stereo not given), the IC50 result at Toll-like receptor 4 [1] was “Not Active”.

In the case of `CCOc1ccc(OCC(O)CN(C)Cc2c(C)nn(Cc3ccccc3Cl)c2C)cc1` (stereo not given), the pIC50 on Toll-like receptor 4 [1] was 4.47. Further, the Ratio in the data set on HCN2 channel [2] worked out at 0.73; with HCN4 channel [3], 0.75.

On to `CCOc1ccc(OCCC(O)CN(C)Cc2c(C)nn(Cc3ccccc3F)c2C)cc1` (stereo not given), for which the IC50 entry at Toll-like receptor 4 [1] is given as “Not Active”.

For orientation: pIC50 means the IC50 on a negative log10 scale, so that one unit is a factor of ten. One may read the inhibition as the percentage by which the read-out fell short of the control.
